Only some compounds are listed: those with a hit (about 2.5% of all), similar ones and a draw of the others.
SENP7 block: SENP7 protease inhibitors, primary screen, biochemical, luminescence, uHTS; Sentrin-specific protease 7 (Homo sapiens), Q9BQF6; recombinant SENP7, Z-RLRGG-aminoluciferin luminescence, 40 min; inhibition, % at 5 µM; 330,000 tested, 1.5% active;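 active means inhibition above about 50% at the single test dose, limit read from the data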;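 further: plate controls were DMSO with enzyme for no effect and no enzyme buffer wells for full effect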
Target sequence (Q9BQF6 706-1050 limits assumed): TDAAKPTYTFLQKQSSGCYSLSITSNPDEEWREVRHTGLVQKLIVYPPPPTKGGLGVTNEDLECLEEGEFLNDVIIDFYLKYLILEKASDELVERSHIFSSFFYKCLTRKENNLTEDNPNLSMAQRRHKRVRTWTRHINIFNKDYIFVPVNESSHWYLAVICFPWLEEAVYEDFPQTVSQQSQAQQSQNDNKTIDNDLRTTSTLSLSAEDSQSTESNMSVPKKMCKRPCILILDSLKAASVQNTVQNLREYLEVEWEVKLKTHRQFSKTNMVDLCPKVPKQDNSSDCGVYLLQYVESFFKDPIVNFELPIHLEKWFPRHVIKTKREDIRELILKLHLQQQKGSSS
SENP6 block: SENP6 protease inhibitors, primary screen, biochemical, luminescence, uHTS; Sentrin-specific protease 6 (Homo sapiens), Q9GZR1; Recombinant SENP6 catalytic domain, aminoluciferin luminescence; inhibition, % at 10 µM; 330,000 tested, 1.8% active;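 active means inhibition above about 50% at the single tested dose, limit read from the data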;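 further: plate controls were DMSO wells with enzyme for no effect and DMSO wells lacking enzyme for full effect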
SENP1 FRET inh: human SENP1 catalytic domain inhibitors, primary screen, biochemical, FRET, uHTS | Sentrin-specific protease 1 (Homo sapiens), Q9P0U3 | recombinant SENP1 catalytic domain, CyPet-SUMO1-YPet FRET cleavage | inhibition, % at 10 µM | 360,000 tested, 0.21% active;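 active means inhibition at least 30% at 10 µM, raw YFP signal under a set limit, fluorescence ratio 0.5 to 1.5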;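 further: 0% = enzyme with DMSO and 100% = no enzyme wells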
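Test system: human SENP1 catalytic domain; medium: Tris pH 8 buffer plus EDTA, NaCl, BME, BSA, NP40, catalase; incubation: 50 min reaction at room temperature; technique: FRET, CFP and YFP emission; controls: no-enzyme low control and enzyme-plus-DMSO high control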
SENP8 block-1: human SENP8 protease inhibitors, primary screen, biochemical, fluorescence, Nedd8 protein substrate, uHTS | inhibition, % at 20 µM | 360,000 tested, 0.64% active | AID 602440, 2012 | recombinant SENP8; in the data active means inhibition mostly above about 40%, no sharp cut-off; inactive means mostly below about 27%
SENP8 block-2: SENP8 protease inhibitors, primary screen, biochemical, luminescence; Sentrin-specific protease 8 (Homo sapiens), Q96LD8; purified SENP8, Z-RLRGG-aminoluciferin cleavage; inhibition, % at 10 µM; 330,000 tested, 1.2% active; in the data active means inhibition above about 50%
SENP8 confirm: SENP8 protease inhibitors, retest, confirmation, biochemical, luminescence, single concentration. shares compounds with SENP7 block. inhibition, % at 12.5 µM. Recombinant SENP8, Z-RLRGG-aminoluciferin luminescence, 60 min. 6,200 tested, 40% active;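 active means mean inhibition across replicates above about 50%, limit read from the data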
SENP6 confirm: SENP6 protease inhibitors, confirmation, biochemical, luminescence, single concentration; 6,200 tested, 58% active; inhibition, % at 12.5 µM; shares compounds with SENP7 block; recombinant SENP6, Z-RLRGG-aminoluciferin luminescence
SENP7 confirm: SENP7 protease inhibitors, retest, confirmation, biochemical, luminescence, single concentration | shares compounds with SENP7 block | recombinant SENP7, Z-RLRGG-aminoluciferin luminescence, 40 min | inhibition, % at 12.5 µM | 6,200 tested, 69% active
Casp3 select: caspase-3 protease inhibitors, confirmation, selectivity assay for SENP inhibitor project, biochemical, single concentration | shares compounds with SENP7 block | purified caspase-3, Z-DEVD-aminoluciferin luminescence, 60 min | inhibition, % at 12.5 µM | 6,200 tested, 60% active | AID 488918, 2010;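 active means mean inhibition above about 50%, limit read from the data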;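 further: plate controls were enzyme with DMSO for no effect and wells without caspase-3 for full effect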
Target sequence (P42574 28-227 limits assumed): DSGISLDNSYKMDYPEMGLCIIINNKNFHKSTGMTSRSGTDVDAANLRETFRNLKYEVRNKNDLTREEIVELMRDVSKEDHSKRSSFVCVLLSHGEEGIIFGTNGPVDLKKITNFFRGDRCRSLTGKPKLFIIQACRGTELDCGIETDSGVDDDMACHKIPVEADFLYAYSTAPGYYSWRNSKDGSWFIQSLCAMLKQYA
SENP luc ctr: luminescence interference (SENP counter-screen); shares compounds with SENP7 block; Pre-incubated SENP8/Z-RLRGG-aminoluciferin, luciferase luminescence interference; inhibition, % at 12.5 µM; 6,200 tested, 39% active; AID 488919;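 active means mean inhibition above about 50% when retested at one dose, limit read from the data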;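 further: plate controls were DMSO wells with completed reaction for no effect and substrate without enzyme for full effect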
* = called active by the depositor; i = inactive; . = no result given.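 How the source made its calls, unless noted: active means mean inhibition above about 50% in the one-dose retest (limit read from the data); inactive means the rest.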

SMILES | SENP7 block | SENP6 block | SENP1 FRET inh | SENP8 block-1 | SENP8 block-2 | SENP8 confirm | SENP6 confirm | SENP7 confirm | Casp3 select | SENP luc ctr
COc1ccc(C2/C(=C(/O)c3ccc(C)cc3)C(=O)C(=O)N2C)c(OC)c1 (stereo unspecified) | 11 | 2 | 0 | 16 | -8 | . | . | . | . | .
COc1ccccc1NC(=O)COC(=O)c1c(C)nn(-c2ccccc2)c1C | 97* | 93* | 2 | 5 | 95* | 96* | 96* | 101* | 95* | 75*
CNCC(=O)N(CC(C)C)c1c(N)n(CC(C)C)c(=O)[nH]c1=O | -14 | -6 | -24 | 0 | -7 | . | . | . | . | .
CCCC(=O)Nc1cnc(NC(=O)c2cccc(F)c2)cc1C | 79* | 82* | 2 | 16 | 53* | 78* | 75* | 94* | 92* | 75*
COc1ccccc1C(=O)COC(=O)c1cccs1 | 3 | 10 | -1 | 4 | -4 | . | . | . | . | .
Cc1occc1C(=O)N/N=C/c1ccc(Br)s1 | 88* | 88* | 1 | 2 | 81* | -8 | 78* | 95* | 89* | 53*
CCNC(=O)Oc1ccc[nH]c1=O | 14 | 51* | 1 | 16 | 13 | -3 | 0 | -6 | 4 | 3
CN1CCN(C(=O)c2ccccc2NC(=O)c2ccccc2)CC1 | 0 | 5 | 1 | 7 | -6 | . | . | . | . | .
CC1=NN(c2cccc([N+](=O)[O-])c2)C(=O)C1 | 17 | 24 | 2 | 21 | 3 | . | . | . | . | .
CS(=O)(=O)c1ccc2sc(NC(=O)c3cc4ccccc4o3)nc2c1 | 28 | 77* | 1 | -415 | 46 | -4 | -6 | 0 | 38 | 23
CC1CCCCC12NC(=O)N(CC(=O)NCCc1c[nH]c3ccccc13)C2=O (stereo unspecified) | 10 | 3 | 0 | -2 | 0 | . | . | . | . | .
Cc1cc(C(=O)COC(=O)c2ccc(Cl)c(S(N)(=O)=O)c2)c(C)n1CC1CCCO1 (stereo unspecified) | -4 | -5 | -1 | 13 | 7 | . | . | . | . | .
CC1CCCC(C)N1C(=O)COc1ccc(F)cc1 (stereo unspecified) | 0 | 4 | 3 | 10 | -8 | . | . | . | . | .
Clc1ccc(-c2cc(-c3ccccc3)on2)cc1 | 58* | 11 | 1 | 10 | -4 | 13 | 9 | -2 | 9 | 1
COc1ccc(Cc2nnc(SCC(=O)c3ccc4c(c3)NC(=O)CO4)o2)cc1 | 1 | -8 | 2 | 4 | 4 | . | . | . | . | .
CCOc1ccc(-c2nnc(-c3ccccc3)o2)cc1 | 93* | 96* | -1 | -131 | 91* | 9 | 8 | 9 | 2 | 3
COc1cccc(Nc2nc(-c3sc(NC(=O)c4ccccc4)nc3C)cs2)c1 | 40 | 59* | -19 | -88 | 35 | 12 | 11 | 20 | 37 | 12
Cc1ccc(N(C(=O)CNC(=O)c2ccco2)C(C(=O)NC2CCCC2)c2cccnc2)c(C)c1 (stereo unspecified) | 2 | -2 | -1 | 9 | -3 | . | . | . | . | .
O=C(/C=C/c1cccs1)Nc1cccc(NC(=O)/C=C/c2cccs2)n1 | -8 | 6 | -4 | -49 | -11 | . | . | . | . | .
COc1ccc(C(=O)Nc2nnc(SCC(=O)NC3CCCC3)s2)c(OC)c1 | 63* | 64* | 0 | -47 | 37 | 15 | 12 | 12 | 18 | 4
O=C(/C(C=Nc1ccc(F)cc1)=C(/O)c1ccco1)C(F)(F)F | 79* | 77* | -60 | -117 | 47 | -2 | 4 | 12 | 36 | 29
Cc1ccc(C(=O)NC2(O)C(=O)c3ccccc3C2=O)cc1C | 60* | 64* | 3 | 100* | 64* | 70* | 85* | 74* | 2 | 5
O=C(Nc1ccccn1)c1ccc(Cl)s1 | 66* | 60* | 2 | 6 | 26 | 30 | 38 | 78* | 74* | 56*
O=C(c1cc(-c2ccccc2O)on1)N1CCCCCC1 | -8 | 5 | 1 | 7 | 10 | . | . | . | . | .
CCOC(=O)/C=C1\SC(C)C(=O)N1CC(=O)N(CCC#N)c1ccccc1 (stereo unspecified) | 6 | -3 | 0 | -2 | -12 | . | . | . | . | .
SMILES | SENP7 block | SENP6 block | SENP1 FRET inh | SENP8 block-1 | SENP8 block-2 | SENP8 confirm | SENP6 confirm | SENP7 confirm | Casp3 select | SENP luc ctr
Cc1csc(NC(=O)c2cn3ccccc3n2)n1 | 85* | 84* | -1 | -5 | 70* | 65* | 86* | 97* | 95* | 16
Cc1ccc(NC(=O)c2cc(-c3ccc(C)c(C)c3O)n[nH]2)cc1C | 9 | 1 | 3 | 14 | -11 | . | . | . | . | .
C(=N\Nc1ccccn1)/c1c[nH]c2ccccc12 | -8 | 18 | -3 | -148 | 6 | . | . | . | . | .
Cc1cc(C)nc(NC(=O)c2ccc3c(c2)OCO3)c1 | 80* | 71* | . | . | 59* | 75* | 74* | 90* | 88* | 76*
Cc1ccc(S(=O)(=O)Oc2cccc(/C=N/Nc3ccc(C(=O)O)cc3)c2)cc1 | 62* | -5 | -2 | -140 | 88* | 14 | 96* | 101* | 18 | 90*
O=C(Nc1ccc(C(=O)O)cc1)Nc1ccc(F)cc1F | 77* | 83* | 2 | 5 | 69* | 77* | 73* | 93* | 91* | 76*
CCOC(=O)N1CCN(C(=O)C2CCC(=O)N(Cc3cccc(C(F)(F)F)c3)C2)CC1 (stereo unspecified) | -2 | 4 | 1 | 9 | -7 | . | . | . | . | .
COc1ccc(NC(=O)C2(C)Cc3c(-c4ccc(N(C)C)cc4)ccnc3O2)cn1 (stereo unspecified) | . | . | 0 | -499 | . | . | . | . | . | .
COc1cccc(N/C=C/C(=O)c2ccc(Cl)cc2)c1 | . | . | -74 | -96 | . | . | . | . | . | .
O=C(Nc1scc(-c2ccccc2)c1C(=O)O)c1ccccc1F | 15 | 75* | 2 | -45 | 68* | 82* | 79* | 90* | 85* | 80*
CCOc1cc(C2NN=C(c3ccccc3)S2)ccc1OCc1ccccc1Cl (stereo unspecified) | 8 | 66* | 1 | -279 | 42 | 53* | 48 | 84* | 69* | 58*
O=C(Nc1nc2ccccc2s1)c1ccc(N2CCCCC2)c([N+](=O)[O-])c1 | 54* | 52* | -1 | 39 | 35 | -5 | 4 | 27 | 25 | 2
